How the values were obtained:
[1] = Growth inhibition of human RXF393 cells after 48 hrs by coulter counting analysis; assay type: functional; conditions: RXF 393, 48 h
Method in brief: (§1)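 Five-dose NCI-60 follow-up, 0.01–100 µM, made from DMSO stock in buffered saline (final DMSO <1%), in duplicate wells. Cells in RPMI 1640 with 10% FBS at 6×10^4 cells/ml, 37 °C, 5% CO2, 48 h. Cells diluted tenfold in saline, Coulter-counted and corrected for dilution. GI50, TGI and LC50 taken from log concentration–percent growth curves.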

IGROV-1 = assay: Growth inhibition of human IGROV1 cells after 48 hrs by coulter counting analysis; assay type: functional; conditions: IGROV-1, 48 h
Method in brief: (§2)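 NCI five-dose screen at 0.01-100 µM, diluted from DMSO stocks in buffered saline (final DMSO <1%). Cells at 6×10^4 cells/ml in RPMI 1640 with 10% FBS, in duplicate wells, at 37 °C under 5% CO2 for 48 h. Cells diluted tenfold in saline and Coulter-counted. GI50, TGI and LC50 taken from log concentration-growth inhibition curves.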

MDA-MB-231 = assay: Growth inhibition of human MDA-MB-231 cells after 48 hrs by coulter counting analysis; assay type: functional; conditions: MDA-MB-231, 48 h; method in brief: as §2
[2] = biological target: Cyclin-dependent kinase 4/cyclin D1 (Homo sapiens) (UniProt P11802+P24385); assay: Inhibition of CDK4/Cyclin D1 (unknown origin) at 20 uM after 30 mins by scintillation counting analysis relative to control; assay type: protein-complex assay
Method in brief: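 Recombinant kinases, cloned, expressed and purified in-house. Radiometric ³³P-ATP assay with kinase at ~10-50 nM final and 1-5 µg peptide or protein substrate. Compound at 20 µM final, in duplicate. Reaction started by adding ATP, run 30 min at ambient temperature, then spotted on P81 phosphocellulose. Plates washed in 1% phosphoric acid and counted by scintillation. No-substrate blank subtracted. Result is mean % activity change versus DMSO control.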

CCRF-CEM [3] = assay: Growth inhibition of human CCRF-CEM cells at 10 uM after 48 hrs by sulforhodamine B assay relative to control; assay type: functional; conditions: read-out: GI
Method in brief: (§3)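 NCI-60 primary screen at a single dose of 10 µM with 48 h continuous exposure. Growth or viability read by sulforhodamine B protein staining and expressed as percent growth inhibition versus untreated cells.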

MCF7 = assay: Growth inhibition of human MCF7 cells after 48 hrs by coulter counting analysis; assay type: functional; conditions: MCF7, 48 h; method in brief: as §2
CCRF-CEM [4] = assay: Growth inhibition of human CCRF-CEM cells after 48 hrs by coulter counting analysis; assay type: functional; method in brief: as §2
A549 = assay: Growth inhibition of human A549/ATCC cells after 48 hrs by coulter counting analysis; assay type: functional; conditions: A549, 48 h; method in brief: as §2
[5] = Growth inhibition of human Hs 578T cells after 48 hrs by coulter counting analysis; assay type: functional; method in brief: as §2
[6] = Growth inhibition of human OVCAR8 cells after 48 hrs by coulter counting analysis; assay type: functional; conditions: OVCAR-8, 48 h; method in brief: as §1
MDA-MB-468 = assay: Growth inhibition of human MDA-MB-468 cells after 48 hrs by coulter counting analysis; assay type: functional; conditions: MDA-MB-468, 48 h; method in brief: as §1
NCI-H322M = assay: Growth inhibition of human NCI-H322M cells after 48 hrs by coulter counting analysis; assay type: functional; method in brief: as §1
[7] = Growth inhibition of human NCI-ADR-RES cells after 48 hrs by coulter counting analysis; assay type: functional; method in brief: as §1
[8] = Growth inhibition of human HOP92 cells after 48 hrs by coulter counting analysis; assay type: functional; conditions: HOP-92, 48 h; method in brief: as §2
HCT-116 = assay: Growth inhibition of human HCT116 cells at 10 uM after 48 hrs by sulforhodamine B assay relative to control; assay type: functional; conditions: HCT-116, 48 h, read-out: GI; method in brief: as §3
[9] = Growth inhibition of human OVCAR4 cells after 48 hrs by coulter counting analysis; assay type: functional; conditions: OVCAR-4, 48 h; method in brief: as §1
[10] = Growth inhibition of human UACC62 cells after 48 hrs by coulter counting analysis; assay type: functional; conditions: UACC-62, 48 h
Method in brief: (§4)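 NCI five-dose screen, 0.01-100 µM, from DMSO stocks diluted in buffer saline (final DMSO <1%). Cells grown in RPMI 1640 + 10% FBS, seeded at 6×10^4 cells/ml, in duplicate wells. Exposure 48 h at 37 °C, 5% CO2. Cells diluted 10-fold in saline and counted by Coulter counter. GI50 derived from log concentration–percent growth inhibition curves. Controls carried matching PBS/saline/DMSO.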

DU-145 [11] = assay: Growth inhibition of human DU145 cells after 48 hrs by coulter counting analysis; assay type: functional; conditions: DU-145, 48 h; method in brief: as §2
[12] = Growth inhibition of human BT549 cells after 48 hrs by coulter counting analysis; assay type: functional; conditions: BT-549, 48 h; method in brief: as §2
[13] = Growth inhibition of human UO31 cells after 48 hrs by coulter counting analysis; assay type: functional; conditions: UO-31, 48 h; method in brief: as §4
786-0 = assay: Growth inhibition of human 786-0 cells after 48 hrs by coulter counting analysis; assay type: functional; conditions: 786-0, 48 h; method in brief: as §2
M14 = assay: Growth inhibition of human M14 cells after 48 hrs by coulter counting analysis; assay type: functional; conditions: M14, 48 h; method in brief: as §2
KM12 = assay: Growth inhibition of human KM12 cells after 48 hrs by coulter counting analysis; assay type: functional; conditions: KM12, 48 h; method in brief: as §2
SNB-75 = assay: Growth inhibition of human SNB75 cells after 48 hrs by coulter counting analysis; assay type: functional; conditions: SNB-75, 48 h; method in brief: as §1
DU-145 [14] = assay: Growth inhibition of human DU145 cells at 10 uM after 48 hrs by sulforhodamine B assay relative to control; assay type: functional; conditions: DU-145, 48 h, read-out: GI; method in brief: as §3
SK-OV-3 = assay: Growth inhibition of human SKOV3 cells after 48 hrs by coulter counting analysis; assay type: functional; conditions: SK-OV-3, 48 h; method in brief: as §1
[15] = Growth inhibition of human OVCAR5 cells after 48 hrs by coulter counting analysis; assay type: functional; conditions: OVCAR-5, 48 h; method in brief: as §1
[16] = Growth inhibition of human MOLT4 cells after 48 hrs by coulter counting analysis; assay type: functional; conditions: MOLT-4, 48 h; method in brief: as §1
[17] = Growth inhibition of human OVCAR8 cells at 10 uM after 48 hrs by sulforhodamine B assay relative to control; assay type: functional; conditions: OVCAR-8, 48 h, read-out: GI
Method in brief: (§5)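 NCI-60 primary screen at a single 10 µM dose. Continuous 48 h exposure, with growth or viability estimated by sulforhodamine B protein staining. Reported as percent growth inhibition of treated cells relative to untreated growth.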

K562 = assay: Growth inhibition of human K562 cells after 48 hrs by coulter counting analysis; assay type: functional; conditions: K562, 48 h; method in brief: as §2
TK-10 = assay: Growth inhibition of human TK10 cells after 48 hrs by coulter counting analysis; assay type: functional; conditions: TK-10, 48 h; method in brief: as §4
NCI-H460 = assay: Growth inhibition of human NCI-H460 cells at 10 uM after 48 hrs by sulforhodamine B assay relative to control; assay type: functional; conditions: NCI-H460, 48 h, read-out: GI; method in brief: as §5

C=CCc1c2c(c(OC)c3ccoc13)C(=O)/C(=C/c1ccccc1OC)O2
GI50 [1]: 2.47 µM
GI50 (IGROV-1): 5.27 µM
GI50 (MDA-MB-231): 4.59 µM
inhibition [2]: 9%
inhibition of growth at 10 µM (CCRF-CEM [3]): 63%
GI50 (MCF7): 2.92 µM
GI50 (CCRF-CEM [4]): 3.44 µM
GI50 (A549): 4.12 µM
GI50 [5]: 5.29 µM
GI50 [6]: 3.87 µM
GI50 (MDA-MB-468): 2.46 µM
GI50 (NCI-H322M): 5.93 µM
GI50 [7]: 2.82 µM
GI50 [8]: 2.07 µM
inhibition of growth at 10 µM (HCT-116): 79%
GI50 [9]: 3.34 µM
GI50 [10]: 4.14 µM
GI50 (DU-145 [11]): 3.19 µM
GI50 [12]: 4.44 µM
GI50 [13]: 4.98 µM
GI50 (786-0): 6.29 µM
GI50 (M14): 8.19 µM
GI50 (KM12): 3.49 µM
GI50 (SNB-75): 1.44 µM
inhibition of growth at 10 µM (DU-145 [14]): 65%
GI50 (SK-OV-3): 5.45 µM
GI50 [15]: 3.57 µM
GI50 [16]: 3.52 µM
inhibition of growth at 10 µM [17]: 61%
GI50 (K562): 3.51 µM
GI50 (TK-10): 6.5 µM
inhibition of growth at 10 µM (NCI-H460): 69%

— ChEMBL document CHEMBL3286372, “Design, synthesis and structure-activity relationship of novel semi-synthetic flavonoids as antiproliferative agents” (2014)
